# Source: ChEMBL document CHEMBL1123011, “Isoxazoles with antipicornavirus activity” (1985)
# The source made the active and inactive calls. The calls are words filed in the database; no cut-off is given here.
# What was measured:
# Enterovirus [1] = test: Effect on plaque production by Human Rhinovirus serotype 75; format: functional
# How it was run: (§1)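 HeLa (Ohio) monolayers (day-old, 90%) were infected at about 80 pfu/well and adsorbed at least 1 h at 33 °C in 2% CO2. After 3 days at 33 °C they were fixed with formaldehyde and stained with crystal violet. MIC was the concentration giving 50% fewer plaques.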
# Mus musculus [2] = test: Effect of compound on Poliovirus induced paralysis and death in mice when administered orally with dose 63 mg/kg.; format: functional; settings: route oral
# How it was run: (§2)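 ICR Buckberg mice (18–21 g) were infected intracerebrally with polio-2 (MEF strain). Compound was given orally bid at 31–250 mg/kg: 1 h before infection, 2 h after, then twice daily for 13 days. Placebo and nonmedicated groups served as controls, with 30 mice per group. Flaccid paralysis and death were scored and survivors counted when the test ended on day 20.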
# Enterovirus [3] = test: Effect on plaque production by Human Rhinovirus serotype 33; format: functional; how it was run: as §1
# Mus musculus [4] = test: Effect of compound on number of survivors per 30 mice at dose 125 mg/kg; format: functional; how it was run: as §2
# rhinovirus A2 [5] = test: Minimum inhibitory concentration of compound in vitro against rhinovirus-2; format: functional, rhinovirus type-2; settings: Rhinovirus A; how it was run: as §1
# Enterovirus [6] = test: Effect on plaque production by Human Rhinovirus serotype 31 (seven most common serotypes); format: functional; how it was run: as §1
# Enterovirus [7] = test: Effect on plaque production by Human Rhinovirus serotype 41; NA=Not active; format: functional, organism-based; how it was run: as §1
# Mus musculus [8] = test: Effect of compound on number of survivors per 30 mice at dose 63 mg/kg; format: functional; how it was run: as §2
# Mus musculus [9] = test: Effect of compound on number of survivors per 30 mice at dose 31 mg/kg; format: functional; how it was run: as §2
# Poliovirus 3 = test: Minimum inhibitory concentration of compound in vitro against poliovirus-3; format: functional; settings: Enterovirus C
# Enterovirus [10] = test: Effect on plaque production by Human Rhinovirus serotype 14; format: functional; how it was run: as §1
# Enterovirus [11] = test: Effect on plaque production by Human Rhinovirus serotype 15 (seven most common serotypes); format: functional; how it was run: as §1
# Echovirus E11 = test: Minimum inhibitory concentration of compound in vitro against echovirus-11; format: functional; settings: Enterovirus B
# How it was run: (§3)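 Plaque reduction on day-old HeLa (Ohio) monolayers, about 80 pfu/well. Drug was serially diluted twofold from a 10 mg/mL Me2SO stock into an M-199/10% calf serum/agarose overlay, applied in duplicate after virus adsorption. Plaques were counted after 3 days in 2% CO2, following formaldehyde fixation and crystal violet staining. MIC was the concentration producing 50% plaque reduction.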
# Mus musculus [12] = test: Effect of compound on Poliovirus induced paralysis and death in mice when administered orally with dose 250 mg/kg.; format: functional; settings: route oral; how it was run: as §2
# Enterovirus [13] = test: Effect on plaque production by Human Rhinovirus serotype 89; format: functional; how it was run: as §1
# Enterovirus [14] = test: Effect on plaque production by Human Rhinovirus serotype 49; format: functional; how it was run: as §1
# Enterovirus [15] = test: Effect on plaque production by Human Rhinovirus serotype 2; format: functional; how it was run: as §1
# Poliovirus 2 [16] = test: In vitro anti-picornavirus activity against Poliovirus type-2.; format: functional; settings: Enterovirus C
# Enterovirus [17] = test: Effect on plaque production by Human Rhinovirus serotype 61; format: functional; how it was run: as §1
# Enterovirus [18] = test: Effect on plaque production by Human Rhinovirus serotype 13; format: functional; how it was run: as §1
# Enterovirus [19] = test: Effect on plaque production by Human Rhinovirus serotype 29; format: functional; how it was run: as §1
# Enterovirus [20] = test: Effect on plaque production by Human Rhinovirus serotype 4 (seven most common serotypes); NA=Not active; format: functional, organism-based; how it was run: as §1
# Mus musculus [21] = test: Effect of compound on number of survivors per 30 mice at nonmed mg/kg; format: functional; how it was run: as §2
# Enterovirus [22] = test: Effect on plaque production by Human Rhinovirus serotype 50; format: functional; how it was run: as §1
# Enterovirus [23] = test: Effect on plaque production by Human Rhinovirus serotype 36; format: functional; how it was run: as §1
# Mus musculus [24] = test: Effect of compound on Poliovirus induced paralysis and death in mice when administered orally with nonmed mg/kg.; format: functional; how it was run: as §2
# [25] = Maximum testable level of compound was evaluated; format: functional
# How it was run: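 In the HeLa (Ohio) plaque-overlay system, Me2SO-solubilized compound was twofold serially diluted into the agarose overlay. Uninfected cell controls were run alongside and cells were stained with crystal violet after 3 days. The maximum testable level was taken as the concentration below which no cytotoxic effects were seen.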
# Echovirus E9 = test: Minimum inhibitory concentration of compound in vitro against echovirus-9; format: functional; settings: Enterovirus B; how it was run: as §3
# Enterovirus [26] = test: Effect on plaque production by Human Rhinovirus serotype 16; format: functional; how it was run: as §1
# rhinovirus A2 [27] = test: In vitro anti-picornavirus activity against Rhinovirus type-2.; format: functional; settings: Rhinovirus A
# How it was run: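 HeLa (Ohio) monolayers (day-old, 90%) were infected at about 80 pfu/well and adsorbed at least 1 h at 33 °C in 2% CO2. After 3 days at 33 °C they were fixed with formaldehyde and stained with crystal violet.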
# Mus musculus [28] = test: Effect of compound on Poliovirus induced paralysis and death in mice when administered orally with dose 125 mg/kg.; format: functional; settings: route oral; how it was run: as §2
# Enterovirus [29] = test: Effect on plaque production by Human Rhinovirus serotype 29 (seven most common serotypes); format: functional; how it was run: as §1
# Mus musculus [30] = test: Effect of compound on number of survivors per 30 mice at placebo mg/kg; format: functional; how it was run: as §2
# Enterovirus [31] = test: Effect on plaque production by Human Rhinovirus serotype 1A (seven most common serotypes); format: functional; how it was run: as §1
# Mus musculus [32] = test: Effect of compound on Poliovirus induced paralysis and death in mice when administered orally with placebo mg/kg.; format: functional; how it was run: as §2
# Enterovirus [33] = test: Effect on plaque production by Human Rhinovirus serotype 18; format: functional; how it was run: as §1
# Mus musculus [34] = test: Effect of compound on number of survivors per 30 mice at dose 250 mg/kg; format: functional; how it was run: as §2
# Enterovirus [35] = test: Effect on plaque production by Human Rhinovirus serotype 5; format: functional; how it was run: as §1
# Enterovirus [36] = test: Effect on plaque production by Human Rhinovirus serotype 86; format: functional; how it was run: as §1
# Enterovirus [37] = test: Effect on plaque production by Human Rhinovirus serotype 39; format: functional; how it was run: as §1
# Enterovirus [38] = test: Effect on plaque production by Human Rhinovirus serotype 1B (seven most common serotypes); format: functional; how it was run: as §1
# Enterovirus [39] = test: Effect on plaque production by Human Rhinovirus serotype 3; format: functional; how it was run: as §1
# Poliovirus 2 [40] = test: Minimum inhibitory concentration of compound in vitro against poliovirus-2; format: functional; settings: Enterovirus C
# How it was run: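 Plaque-reduction assay on day-old HeLa (Ohio) monolayers at 90% confluence, infected with polio-2 at ca. 80 pfu/well. Adsorption was at least 1 h at 37 °C in 2% CO2. Cells were then overlaid in duplicate with drug in M-199/calf serum/agarose (Me2SO stock at 10 mg/mL, twofold dilutions) and held 3 days. Plaques were fixed with formaldehyde, stained with crystal violet and counted. MIC is the concentration giving 50% plaque reduction.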
# Enterovirus [41] = test: Effect on plaque production by Human Rhinovirus serotype 22; format: functional; how it was run: as §1
# Enterovirus [42] = test: Effect on plaque production by Human Rhinovirus serotype 21; format: functional; how it was run: as §1
# Enterovirus [43] = test: Effect on plaque production by Human Rhinovirus serotype 72; NA=Not active; format: functional, organism-based; how it was run: as §1
# Mus musculus [44] = test: Effect of compound on Poliovirus induced paralysis and death in mice when administered orally with 31 mg/kg.; format: functional; settings: route oral; how it was run: as §2
compound,measurement,setting,value
COc1ccc(OCCCCCCCc2cc(C)no2)c(Cl)c1,MIC,Enterovirus [1],4.1 µg/mL
same,survival at 63 mg/kg,Mus musculus [2],67%
same,MIC,Enterovirus [3],0.05 µg/mL
same,Survivors,Mus musculus [4],22
same,MIC,rhinovirus A2 [5],0.04 µg/mL
same,MIC,Enterovirus [6],0.53 µg/mL
same,MIC,Enterovirus [7],inactive
same,Survivors,Mus musculus [8],20
same,Survivors,Mus musculus [9],16
same,MIC,Poliovirus 3,0.08 µg/mL
same,MIC,Enterovirus [10],1.35 µg/mL
same,MIC,Enterovirus [11],0.44 µg/mL
same,MIC,Echovirus E11,0.04 µg/mL
same,survival at 250 mg/kg,Mus musculus [12],93%
same,MIC,Enterovirus [13],0.03 µg/mL
same,MIC,Enterovirus [14],0.26 µg/mL
same,MIC,Enterovirus [15],0.04 µg/mL
same,MIC,Poliovirus 2 [16],0.05 µg/mL
same,MIC,Enterovirus [17],0.09 µg/mL
same,MIC,Enterovirus [18],1.9 µg/mL
same,MIC,Enterovirus [19],3.1 µg/mL
same,MIC,Enterovirus [20],inactive
same,Survivors,Mus musculus [21],7
same,MIC,Enterovirus [22],0.13 µg/mL
same,MIC,Enterovirus [23],0.04 µg/mL
same,Survival,Mus musculus [24],22%
same,MTL,[25],12.5 µg/mL
same,MIC,Echovirus E9,0.15 µg/mL
same,MIC,Enterovirus [26],0.04 µg/mL
same,MIC,rhinovirus A2 [27],0.04 µg/mL
same,survival at 125 mg/kg,Mus musculus [28],73%
same,MIC,Enterovirus [29],0.33 µg/mL
same,Survivors,Mus musculus [30],7
same,MIC,Enterovirus [31],0.29 µg/mL
same,Survival,Mus musculus [32],22%
same,MIC,Enterovirus [33],1.5 µg/mL
same,Survivors,Mus musculus [34],28
same,MIC,Enterovirus [35],5.8 µg/mL
same,MIC,Enterovirus [36],0.25 µg/mL
same,MIC,Enterovirus [37],0.07 µg/mL
same,MIC,Enterovirus [38],0.37 µg/mL
same,MIC,Enterovirus [39],0.5 µg/mL
same,MIC,Poliovirus 2 [40],0.05 µg/mL
same,MIC,Enterovirus [41],0.1 µg/mL
same,MIC,Enterovirus [42],0.01 µg/mL
same,MIC,Enterovirus [43],inactive
same,survival at 31 mg/kg,Mus musculus [44],53%
